Data: ChEMBL document CHEMBL4190234, “Design, synthesis and anticancer activity of new monastrol analogues bearing 1,3,4-oxadiazole moiety” (Eur J Med Chem, 2017)

What was measured:
CCRF-CEM = experiment: Growth inhibition of human CCRF-CEM cells at 10 uM incubated for 48 hrs by sulforhodamine B assay relative to control; type: functional; conditions: read-out: GI
Outline: (§1)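 Single-dose screen at 10 μM final: cells in RPMI 1640, 5% FBS, 2 mM L-glutamine, plated 5,000–40,000/well, preincubated 24 h at 37°C, 5% CO2; drug 48 h; adherent cells fixed with 10% TCA, suspension cells with 16% TCA; SRB stain, absorbance 515 nm; percentage growth versus untreated control, with time-zero plates.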

HL-60(TB) [1] = experiment: Growth inhibition of human HL-60(TB) cells at 10 uM incubated for 48 hrs by sulforhodamine B assay relative to control; type: functional; conditions: HL-60, 48 h, read-out: GI
Outline: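 Single dose of 10 µM in the NCI ~60-line panel. Cells grown in RPMI 1640 with 5% FBS and 2 mM L-glutamine, plated and pre-incubated 24 h, then exposed 48 h at 37°C under 5% CO2. Suspension cells fixed with TCA (16% final) and stained with sulforhodamine B, A515 read. Reported as percent growth versus untreated control and as GI%.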

MOLT-4 = experiment: Growth inhibition of human MOLT4 cells at 10 uM incubated for 48 hrs by sulforhodamine B assay relative to control; type: functional; conditions: MOLT-4, 48 h, read-out: GI; outline: as §1
RPMI-8226 = experiment: Growth inhibition of human RPMI8226 cells at 10 uM incubated for 48 hrs by sulforhodamine B assay relative to control; type: functional; conditions: RPMI-8226, 48 h, read-out: GI; outline: as §1
SR = experiment: Growth inhibition of human SR cells at 10 uM incubated for 48 hrs by sulforhodamine B assay relative to control; type: functional; conditions: read-out: GI
Outline: (§2)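 NCI single-dose screen: cells grown in RPMI 1640 with 5% FBS and 2 mM L-glutamine, plated at 5,000–40,000 cells/well and preincubated 24 h at 37 °C, 5% CO2. Compounds taken from DMSO stock and tested at final 10 µM for 48 h. Cells fixed with TCA, stained with 0.4% SRB, absorbance read at 515 nm. Percentage growth calculated against untreated controls; controls held DMSO at the same dilution.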

A549 = experiment: Growth inhibition of human A549/ATCC cells at 10 uM incubated for 48 hrs by sulforhodamine B assay relative to control; type: functional; conditions: A549, 48 h, read-out: GI; outline: as §1
NCI-H522 = experiment: Growth inhibition of human NCI-H522 cells at 10 uM incubated for 48 hrs by sulforhodamine B assay relative to control; type: functional; conditions: NCI-H522, 48 h, read-out: GI; outline: as §1
HCT-116 = experiment: Growth inhibition of human HCT116 cells at 10 uM incubated for 48 hrs by sulforhodamine B assay relative to control; type: functional; conditions: HCT-116, 48 h, read-out: GI; outline: as §1
HCT-15 = experiment: Growth inhibition of human HCT15 cells at 10 uM incubated for 48 hrs by sulforhodamine B assay relative to control; type: functional; conditions: HCT-15, 48 h, read-out: GI; outline: as §1
HT-29 = experiment: Growth inhibition of human HT-29 cells at 10 uM incubated for 48 hrs by sulforhodamine B assay relative to control; type: functional; conditions: HT-29, 48 h, read-out: GI; outline: as §1
SF-539 = experiment: Growth inhibition of human SF539 cells at 10 uM incubated for 48 hrs by sulforhodamine B assay relative to control; type: functional; conditions: SF-539, 48 h, read-out: GI; outline: as §2
SNB-19 = experiment: Growth inhibition of human SNB19 cells at 10 uM incubated for 48 hrs by sulforhodamine B assay relative to control; type: functional; conditions: SNB-19, 48 h, read-out: GI; outline: as §2
SNB-75 = experiment: Growth inhibition of human SNB75 cells at 10 uM incubated for 48 hrs by sulforhodamine B assay relative to control; type: functional; conditions: SNB-75, 48 h, read-out: GI; outline: as §2
LOX IMVI = experiment: Growth inhibition of human LOXIMVI cells at 10 uM incubated for 48 hrs by sulforhodamine B assay relative to control; type: functional; conditions: read-out: GI; outline: as §1
MDA-MB-435 = experiment: Growth inhibition of human MDA-MB-435 cells at 10 uM incubated for 48 hrs by sulforhodamine B assay relative to control; type: functional; conditions: MDA-MB-435, 48 h, read-out: GI; outline: as §1
SK-MEL-2 = experiment: Growth inhibition of human SK-MEL-2 cells at 10 uM incubated for 48 hrs by sulforhodamine B assay relative to control; type: functional; conditions: SK-MEL-2, 48 h, read-out: GI; outline: as §2
UACC-257 = experiment: Growth inhibition of human UACC257 cells at 10 uM incubated for 48 hrs by sulforhodamine B assay relative to control; type: functional; conditions: UACC-257, 48 h, read-out: GI; outline: as §2
IGROV-1 = experiment: Growth inhibition of human IGROV1 cells at 10 uM incubated for 48 hrs by sulforhodamine B assay relative to control; type: functional; conditions: IGROV-1, 48 h, read-out: GI; outline: as §1
OVCAR-8 = experiment: Growth inhibition of human OVCAR8 cells at 10 uM incubated for 48 hrs by sulforhodamine B assay relative to control; type: functional; conditions: OVCAR-8, 48 h, read-out: GI; outline: as §1
NCI/ADR-RES = experiment: Growth inhibition of human NCI/ADR-RES cells at 10 uM incubated for 48 hrs by sulforhodamine B assay relative to control; type: functional; conditions: read-out: GI; outline: as §1
786-0 = experiment: Growth inhibition of human 786-0 cells at 10 uM incubated for 48 hrs by sulforhodamine B assay relative to control; type: functional; conditions: 786-0, 48 h, read-out: GI; outline: as §1
ACHN = experiment: Growth inhibition of human ACHN cells at 10 uM incubated for 48 hrs by sulforhodamine B assay relative to control; type: functional; conditions: read-out: GI; outline: as §1
CAKI-1 = experiment: Growth inhibition of human Caki1 cells at 10 uM incubated for 48 hrs by sulforhodamine B assay relative to control; type: functional; conditions: CAKI-1, 48 h, read-out: GI; outline: as §1
TK-10 = experiment: Growth inhibition of human TK10 cells at 10 uM incubated for 48 hrs by sulforhodamine B assay relative to control; type: functional; conditions: TK-10, 48 h, read-out: GI; outline: as §2
UO-31 = experiment: Growth inhibition of human UO31 cells at 10 uM incubated for 48 hrs by sulforhodamine B assay relative to control; type: functional; conditions: UO-31, 48 h, read-out: GI; outline: as §2
DU-145 = experiment: Growth inhibition of human DU145 cells at 10 uM incubated for 48 hrs by sulforhodamine B assay relative to control; type: functional; conditions: DU-145, 48 h, read-out: GI; outline: as §1
Hs-578T = experiment: Growth inhibition of human Hs 578T cells at 10 uM incubated for 48 hrs by sulforhodamine B assay relative to control; type: functional; conditions: read-out: GI; outline: as §1
MDA-MB-468 = experiment: Growth inhibition of human MDA-MB-468 cells at 10 uM incubated for 48 hrs by sulforhodamine B assay relative to control; type: functional; conditions: MDA-MB-468, 48 h, read-out: GI; outline: as §1
HL-60(TB) [2] = experiment: Growth inhibition of human HL-60(TB) cells incubated for 24 hrs by MTT assay; type: functional, cell-based; conditions: HL-60, 24 h
Outline: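 Cells at 1.2-1.8×10^4 cells/ml in DMEM with 10% FBS, 10 µg/ml insulin and 1% penicillin/streptomycin, plated overnight at 37°C. Serial 10-fold dilutions added to 0.01–100 µM final, medium as negative control, 24 h. MTT (5 mg/ml) added for 4 h, formazan dissolved in acid-isopropanol, A490 read. Eight separate experiments; percent viable cells used to derive IC50.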

Q: Which inhibition of growth at 10 µM (CCRF-CEM) does the source give for CCOC(=O)C1=C(C)NC(SCc2nnc(-c3ccc(Cl)cc3)o2)=NC1c1cccc(Cl)c1 (centres undefined) here?
A: 38.2%

Q: What about the inhibition of growth at 10 µM (HL-60(TB) [1]) of the same compound?
A: 80.4%

Q: What about the inhibition of growth at 10 µM (MOLT-4) of the same compound?
A: 45%

Q: And the inhibition of growth at 10 µM (RPMI-8226)?
A: 46.4%

Q: And the inhibition of growth at 10 µM (SR)?
A: 16.4%

Q: What about the inhibition of growth at 10 µM (A549) of the same compound?
A: 29.5%

Q: And the inhibition of growth at 10 µM (NCI-H522)?
A: 74.6%

Q: What about the inhibition of growth at 10 µM (HCT-116) of the same compound?
A: 56.5%

Q: And the inhibition of growth at 10 µM (HCT-15)?
A: 29.5%

Q: And the inhibition of growth at 10 µM (HT-29)?
A: 46.4%

Q: And the inhibition of growth at 10 µM (SF-539)?
A: < 10%

Q: And the inhibition of growth at 10 µM (SNB-19)?
A: 10.4%

Q: What about the inhibition of growth at 10 µM (SNB-75) of the same compound?
A: 16.8%

Q: What about the inhibition of growth at 10 µM (LOX IMVI) of the same compound?
A: 17.7%

Q: What about the inhibition of growth at 10 µM (MDA-MB-435) of the same compound?
A: < 10%

Q: What about the inhibition of growth at 10 µM (SK-MEL-2) of the same compound?
A: 39.9%

Q: What about the inhibition of growth at 10 µM (UACC-257) of the same compound?
A: 22.2%

Q: What about the inhibition of growth at 10 µM (IGROV-1) of the same compound?
A: 14.6%

Q: What about the inhibition of growth at 10 µM (OVCAR-8) of the same compound?
A: 33.7%

Q: And the inhibition of growth at 10 µM (NCI/ADR-RES)?
A: 21.3%

Q: And the inhibition of growth at 10 µM (786-0)?
A: 43%

Q: What about the inhibition of growth at 10 µM (ACHN) of the same compound?
A: < 10%

Q: What about the inhibition of growth at 10 µM (CAKI-1) of the same compound?
A: 35.1%

Q: And the inhibition of growth at 10 µM (TK-10)?
A: 30.3%

Q: What about the inhibition of growth at 10 µM (UO-31) of the same compound?
A: 35.9%

Q: What about the inhibition of growth at 10 µM (DU-145) of the same compound?
A: 13.5%

Q: And the inhibition of growth at 10 µM (Hs-578T)?
A: < 10%

Q: And the inhibition of growth at 10 µM (MDA-MB-468)?
A: < 10%

Q: What about the IC50 (HL-60(TB) [2]) of the same compound?
A: 56 nM
